The source made the active and inactive calls. The rule behind the calls is not given here. Residues, ends and D or L forms follow the SMILES beside them.
Columns and labels:
[1] = Inhibition of chymotrypsin-like activity of human 20S proteasome
[2] = Inhibition of trypsin-like activity of human 20S proteasome
In short: (§1)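 Purified human 20S proteasome assayed with the activator PA28 (16 µg/ml) and fluorogenic substrates: Suc-Leu-Leu-Val-Tyr-AMC for chymotrypsin-like, Bz-VGR-AMC for trypsin-like, and (Z)-LLE-bNA for caspase-like activity. Fluorescence was read at 360/460 nm across a range of inhibitor concentrations. IC50 is the concentration that halves reaction velocity (ΔRFU/min), taken from a plot of velocity against log concentration.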

[3] = Inhibition of caspase-like activity of human 20S proteasome; in short: as §1
MT4 [4] = assay: Inhibition of chymotrypsin-like activity of 20S proteasome in human MT4 cells at 0.25 uM after 3 hrs; format: cell-based
MT4 [5] = assay: Inhibition of TNF-alpha-induced 20S proteasome degradation of IkappaBalpha in human MT4 cells at 1.6 uM after 3 hrs by Western blot analysis; format: cell-based
In short: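 MT4 cells pretreated with inhibitor 3 h, then TNFα 10 ng/ml for 30 min; cytosolic proteins resolved on 12% SDS-PAGE, transferred to nitrocellulose and Western blotted for IκBα, with β-actin as loading reference.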

| SMILES | IC50 [1] [µM] | further results |
| --- | --- | --- |
| CC1(C)[C@@H](OC(=O)Cc2cccc(CC(=O)O)c2)CC[C@]2(C)[C@H]3C(=O)C=C4[C@@H]5C[C@@](C)(C(=O)O)CC[C@]5(C)CC[C@@]4(C)[C@]3(C)CC[C@@H]12 | 1.05 | – |
| CC1(C)[C@@H](OC(=O)c2ccccc2)CC[C@]2(C)[C@H]3C(=O)C=C4[C@@H]5C[C@@](C)(C(=O)O)CC[C@]5(C)CC[C@@]4(C)[C@]3(C)CC[C@@H]12 | 2.08 | – |
| CC1(C)[C@@H](O)CC[C@]2(C)[C@H]3C(=O)C=C4[C@@H]5C[C@@](C)(C(=O)O)CC[C@]5(C)CC[C@@]4(C)[C@]3(C)CC[C@@H]12 [ENOXOLONE] | 22.3 | IC50 [2]: > 40 µM; IC50 [3]: > 40 µM |
| CC(=O)N[C@@H](CSC(=O)C1([C@@H](O)C(C)C)NC(=O)[C@H](C)[C@@H]1O)C(=O)O (single isomer, unassigned) [LACTACYSTIN] | – | IC50 [2]: > 30 µM; IC50 [3]: > 30 µM |
| CC1(C)[C@@H](OC(=O)COCC(=O)O)CC[C@]2(C)[C@H]3C(=O)C=C4[C@@H]5C[C@@](C)(C(=O)O)CC[C@]5(C)CC[C@@]4(C)[C@]3(C)CC[C@@H]12 | 1.93 | – |
| CCC(=O)O[C@H]1CC[C@]2(C)[C@H]3C(=O)C=C4[C@@H]5C[C@@](C)(C(=O)O)CC[C@]5(C)CC[C@@]4(C)[C@]3(C)CC[C@H]2C1(C)C | > 40 | – |
| CSCC[C@@H](C=O)NC(=O)[C@H](CC(C)C)NC(=O)[C@H](CC(C)C)NC(C)=O (Ac-Leu-Leu-Met-aldehyde) | 5.25 | IC50 [2]: > 25 µM; IC50 [3]: 22.5 µM |
| CC1(C)[C@@H](OC(=O)c2cccc(C(=O)O)c2)CC[C@]2(C)[C@H]3C(=O)C=C4[C@@H]5C[C@@](C)(C(=O)O)CC[C@]5(C)CC[C@@]4(C)[C@]3(C)CC[C@@H]12 | 0.22 | IC50 [2]: 2.91 µM; IC50 [3]: 3.56 µM; inhibition (MT4 [4]): 50%; Activity (MT4 [5]): Active |
| CC(C(=O)O)C(C)C(=O)O[C@H]1CC[C@]2(C)[C@H]3C(=O)C=C4[C@@H]5C[C@@](C)(C(=O)O)CC[C@]5(C)CC[C@@]4(C)[C@]3(C)CC[C@H]2C1(C)C (stereo partly specified) | 8.7 | – |
| CC(C)CC(NC(=O)[C@@]1(C)CC[C@]2(C)CC[C@]3(C)C(=CC(=O)[C@@H]4[C@@]5(C)CC[C@H](OC(=O)CC(C)(C)C(=O)O)C(C)(C)[C@@H]5CC[C@]43C)[C@@H]2C1)C(=O)O (stereo partly specified) | 3.09 | – |
| CC1(C)[C@@H](OC(=O)c2ccc(C(=O)O)cc2)CC[C@]2(C)[C@H]3C(=O)C=C4[C@@H]5C[C@@](C)(C(=O)O)CC[C@]5(C)CC[C@@]4(C)[C@]3(C)CC[C@@H]12 | 0.31 | – |
| COC(=O)C(CC(C)C)NC(=O)[C@@]1(C)CC[C@]2(C)CC[C@]3(C)C(=CC(=O)[C@@H]4[C@@]5(C)CC[C@H](OC(C)=O)C(C)(C)[C@@H]5CC[C@]43C)[C@@H]2C1 (stereo partly specified) | > 40 | – |
| CC1(C)[C@@H](OC(=O)Cc2ccc(CC(=O)O)cc2)CC[C@]2(C)[C@H]3C(=O)C=C4[C@@H]5C[C@@](C)(C(=O)O)CC[C@]5(C)CC[C@@]4(C)[C@]3(C)CC[C@@H]12 | 1.78 | – |
| CC(=O)O[C@H]1CC[C@]2(C)[C@H]3C(=O)C=C4[C@@H]5C[C@@](C)(C(=O)O)CC[C@]5(C)CC[C@@]4(C)[C@]3(C)CC[C@H]2C1(C)C [ACETOXOLONE] | > 40 | – |

The next lines start with results.

| IC50 [1] [µM] | SMILES | further results |
| --- | --- | --- |
| > 40 | CC(C)CC(NC(=O)[C@@]1(C)CC[C@]2(C)CC[C@]3(C)C(=CC(=O)[C@@H]4[C@@]5(C)CC[C@H](O)C(C)(C)[C@@H]5CC[C@]43C)[C@@H]2C1)C(=O)O (stereo partly specified) | – |
| 0.29 | CC1(C)[C@@H](OC(=O)CCCCC(=O)O)CC[C@]2(C)[C@H]3C(=O)C=C4[C@@H]5C[C@@](C)(C(=O)O)CC[C@]5(C)CC[C@@]4(C)[C@]3(C)CC[C@@H]12 | IC50 [2]: 3.32 µM; IC50 [3]: 5.02 µM |
| 0.35 | CC1(C)[C@@H](OC(=O)C/C=C/CC(=O)O)CC[C@]2(C)[C@H]3C(=O)C=C4[C@@H]5C[C@@](C)(C(=O)O)CC[C@]5(C)CC[C@@]4(C)[C@]3(C)CC[C@@H]12 | IC50 [2]: 19.3 µM; IC50 [3]: 26.5 µM |
| 0.87 | CC(C)(CC(=O)O[C@H]1CC[C@]2(C)[C@H]3C(=O)C=C4[C@@H]5C[C@@](C)(C(=O)O)CC[C@]5(C)CC[C@@]4(C)[C@]3(C)CC[C@H]2C1(C)C)C(=O)O | – |
| 2.27 | CC(=O)Cc1ccc(OCC(=O)O[C@H]2CC[C@]3(C)[C@H]4C(=O)C=C5[C@@H]6C[C@@](C)(C(=O)O)CC[C@]6(C)CC[C@@]5(C)[C@]4(C)CC[C@H]3C2(C)C)cc1 | – |
| 2.63 | CC1(C)[C@@H](OC(=O)CCC(=O)O)CC[C@]2(C)[C@H]3C(=O)C=C4[C@@H]5C[C@@](C)(C(=O)O)CC[C@]5(C)CC[C@@]4(C)[C@]3(C)CC[C@@H]12 [CARBENOXOLONE] | – |
| 6.86 | CC(C)(CC(=O)O)CC(=O)O[C@H]1CC[C@]2(C)[C@H]3C(=O)C=C4[C@@H]5C[C@@](C)(C(=O)O)CC[C@]5(C)CC[C@@]4(C)[C@]3(C)CC[C@H]2C1(C)C | – |
| 1.92 | CC(C)C(=O)O[C@H]1CC[C@]2(C)[C@H]3C(=O)C=C4[C@@H]5C[C@@](C)(C(=O)O)CC[C@]5(C)CC[C@@]4(C)[C@]3(C)CC[C@H]2C1(C)C | – |
| 1.39 | CC1(C)[C@@H](OC(=O)CCCC(=O)O)CC[C@]2(C)[C@H]3C(=O)C=C4[C@@H]5C[C@@](C)(C(=O)O)CC[C@]5(C)CC[C@@]4(C)[C@]3(C)CC[C@@H]12 | – |

Source: ChEMBL document CHEMBL1155027, “Synthesis and proteasome inhibition of glycyrrhetinic acid derivatives” (Bioorg Med Chem, 2008)
